Results as given in ChEMBL document CHEMBL2062453, “Lead optimization through VLAK protocol: new annelated pyrrolo-pyrimidine derivatives as antitumor agents” (2012).

Tests used:
Format in all cases: functional
Malme-3M = experiment: Cytotoxicity against human MALME-3M cells after 48 hrs by SRB assay
How it was run: (§1)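 NCI 60-cell five-dose screen. Cells grown in RPMI 1640 with 5% FBS and 2 mM glutamine, plated at 5000–40,000 cells/well, and preincubated 24 h at 37 °C in 5% CO2. Time-zero plates fixed with TCA. Five serial dilutions of DMSO stock added, then 48 h exposure. TCA fixation, 0.4% SRB staining, absorbance read at 515 nm. GI50 from [(Ti−Tz)/(C−Tz)]×100 = 50.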

NCI-H23 = experiment: Cytotoxicity against human NCI-H23 cells after 48 hrs by SRB assay; conditions: NCI-H23, 48 h
How it was run: (§2)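 Five-dose screen, 10-fold or ½-log dilutions, compound stock in DMSO. Cells were in RPMI 1640 with 5% FBS and 2 mM glutamine at 5000–40,000 cells/well, preincubated 24 h, 37 °C, 5% CO₂, with a time-zero plate TCA-fixed. After 48 h drug exposure, cells were TCA-fixed and stained with 0.4% SRB, read at 515 nm. GI50, TGI and LC50 were derived from time-zero, control and test absorbances.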

NCI-H322M = experiment: Cytotoxicity against human NCI-H322M cells after 48 hrs by SRB assay; how it was run: as §2
MCF7 = experiment: Cytotoxicity against human MCF7 cells after 48 hrs by SRB assay; conditions: MCF7, 48 h; how it was run: as §1
UACC-62 = experiment: Cytotoxicity against human UACC62 cells after 48 hrs by SRB assay; conditions: UACC-62, 48 h
How it was run: (§3)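 NCI 60-panel five-dose screen. Cells in RPMI 1640 with 5% FBS and 2 mM glutamine, plated at 5000–40,000 cells/well and preincubated 24 h at 37 °C under 5% CO2. Five 10-fold or half-log dilutions were added from a DMSO stock for 48 h. Cells were TCA-fixed (SR settled cells: 16% final), SRB-stained and read at 515 nm. GI50 was taken where (Ti−Tz)/(C−Tz)×100 = 50.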

NCI-H522 = experiment: Cytotoxicity against human NCI-H522 cells after 48 hrs by SRB assay; conditions: NCI-H522, 48 h; how it was run: as §2
SK-MEL-5 = experiment: Cytotoxicity against human SK-MEL-5 cells after 48 hrs by SRB assay; conditions: SK-MEL-5, 48 h; how it was run: as §2
MDA-MB-231 = experiment: Cytotoxicity against human MDA-MB-231 cells after 48 hrs by SRB assay; conditions: MDA-MB-231, 48 h; how it was run: as §1
A498 = experiment: Cytotoxicity against human A498 cells after 48 hrs by SRB assay; conditions: A498, 48 h; how it was run: as §1
DU-145 = experiment: Cytotoxicity against human DU145 cells after 48 hrs by SRB assay; conditions: DU-145, 48 h; how it was run: as §1
OVCAR-3 = experiment: Cytotoxicity against human OVCAR3 cells after 48 hrs by SRB assay; conditions: OVCAR-3, 48 h; how it was run: as §2
SW-620 = experiment: Cytotoxicity against human SW620 cells after 48 hrs by SRB assay; conditions: SW-620, 48 h; how it was run: as §3
SF-295 = experiment: Cytotoxicity against human SF295 cells after 48 hrs by SRB assay; conditions: SF-295, 48 h; how it was run: as §2
SNB-75 = experiment: Cytotoxicity against human SNB75 cells after 48 hrs by SRB assay; conditions: SNB-75, 48 h; how it was run: as §2
UO-31 = experiment: Cytotoxicity against human UO31 cells after 48 hrs by SRB assay; conditions: UO-31, 48 h; how it was run: as §3
NCI-H226 = experiment: Cytotoxicity against human NCI-H226 cells after 48 hrs by SRB assay; conditions: NCI-H226, 48 h; how it was run: as §2
OVCAR-4 = experiment: Cytotoxicity against human OVCAR4 cells after 48 hrs by SRB assay; conditions: OVCAR-4, 48 h; how it was run: as §2
RXF 393 = experiment: Cytotoxicity against human RXF393 cells after 48 hrs by SRB assay; conditions: RXF 393, 48 h; how it was run: as §2
SF-539 = experiment: Cytotoxicity against human SF539 cells after 48 hrs by SRB assay; conditions: SF-539, 48 h; how it was run: as §2
CAKI-1 = experiment: Cytotoxicity against human Caki1 cells after 48 hrs by SRB assay; conditions: CAKI-1, 48 h; how it was run: as §1
TK-10 = experiment: Cytotoxicity against human TK10 cells after 48 hrs by SRB assay; conditions: TK-10, 48 h; how it was run: as §3
OVCAR-8 = experiment: Cytotoxicity against human OVCAR8 cells after 48 hrs by SRB assay; conditions: OVCAR-8, 48 h; how it was run: as §2
Hs-578T = experiment: Cytotoxicity against human Hs578T cells after 48 hrs by SRB assay; how it was run: as §1
BT-549 = experiment: Cytotoxicity against human BT549 cells after 48 hrs by SRB assay; conditions: BT-549, 48 h; how it was run: as §1
M14 = experiment: Cytotoxicity against human M14 cells after 48 hrs by SRB assay; conditions: M14, 48 h; how it was run: as §1
EKVX = experiment: Cytotoxicity against human EKVX cells after 48 hrs by SRB assay; how it was run: as §1
KM12 = experiment: Cytotoxicity against human KM12 cells after 48 hrs by SRB assay; conditions: KM12, 48 h; how it was run: as §1
HOP-62 = experiment: Cytotoxicity against human HOP62 cells after 48 hrs by SRB assay; conditions: HOP-62, 48 h; how it was run: as §1

CSC1=Nc2c(c(C)c(-c3ccccc3)n2CCCCl)C2=NC(=O)CN12
GI50 (Malme-3M): 8.32 µM
LC50 (Malme-3M): 58.9 µM
TGI (Malme-3M; read-out: pTGI (converted)): 23.4 µM
GI50 (NCI-H23): 8.32 µM
LC50 (NCI-H23): > 100 µM
TGI (NCI-H23; read-out: pTGI (converted)): 46.8 µM
GI50 (NCI-H322M): 9.77 µM
LC50 (NCI-H322M): 58.9 µM
TGI (NCI-H322M; read-out: pTGI (converted)): 24.5 µM
GI50 (MCF7): 3.39 µM
LC50 (MCF7): 77.6 µM
TGI (MCF7; read-out: pTGI (converted)): 16.6 µM
GI50 (UACC-62): 2.09 µM
LC50 (UACC-62): 38 µM
TGI (UACC-62; read-out: pTGI (converted)): 11.5 µM
GI50 (NCI-H522): 3.89 µM
CC50 (NCI-H522; read-out: pLC50 (the source's name) (converted)): 75.9 µM
TGI (NCI-H522; read-out: pTGI (converted)): 19.1 µM
GI50 (SK-MEL-5): 3.47 µM
LC50 (SK-MEL-5): 38 µM
TGI (SK-MEL-5; read-out: pTGI (converted)): 14.1 µM
GI50 (MDA-MB-231): 5.62 µM
LC50 (MDA-MB-231): 77.6 µM
TGI (MDA-MB-231; read-out: pTGI (converted)): 24 µM
GI50 (A498): 3.89 µM
LC50 (A498): 53.7 µM
TGI (A498; read-out: pTGI (converted)): 15.1 µM
GI50 (DU-145): 11.5 µM
LC50 (DU-145): 61.7 µM
TGI (DU-145; read-out: pTGI (converted)): 26.9 µM
GI50 (OVCAR-3): 8.32 µM
LC50 (OVCAR-3): > 100 µM
TGI (OVCAR-3; read-out: pTGI (converted)): 36.3 µM
GI50 (SW-620): 4.79 µM
LC50 (SW-620): > 100 µM
TGI (SW-620; read-out: pTGI (converted)): 53.7 µM
GI50 (SF-295): 4.07 µM
LC50 (SF-295): > 100 µM
TGI (SF-295; read-out: pTGI (converted)): 26.9 µM
GI50 (SNB-75): 2.82 µM
LC50 (SNB-75): 67.6 µM
TGI (SNB-75; read-out: pTGI (converted)): 11.7 µM
GI50 (UO-31): 10.5 µM
LC50 (UO-31): 77.6 µM
TGI (UO-31; read-out: pTGI (converted)): 28.8 µM
GI50 (NCI-H226): 11 µM
LC50 (NCI-H226): 81.3 µM
TGI (NCI-H226; read-out: pTGI (converted)): 29.5 µM
GI50 (OVCAR-4): 6.76 µM
LC50 (OVCAR-4): > 100 µM
TGI (OVCAR-4; read-out: pTGI (converted)): 44.7 µM
GI50 (RXF 393): 11.2 µM
LC50 (RXF 393): 79.4 µM
TGI (RXF 393; read-out: pTGI (converted)): 29.5 µM
GI50 (SF-539): 3.39 µM
LC50 (SF-539): 39.8 µM
TGI (SF-539; read-out: pTGI (converted)): 14.1 µM
GI50 (CAKI-1): 4.57 µM
LC50 (CAKI-1): > 100 µM
TGI (CAKI-1; read-out: pTGI (converted)): 28.2 µM
GI50 (TK-10): 8.51 µM
LC50 (TK-10): > 100 µM
TGI (TK-10; read-out: pTGI (converted)): 77.6 µM
GI50 (OVCAR-8): 16.2 µM
LC50 (OVCAR-8): > 100 µM
TGI (OVCAR-8; read-out: pTGI (converted)): 72.4 µM
GI50 (Hs-578T): 6.31 µM
LC50 (Hs-578T): > 100 µM
TGI (Hs-578T; read-out: pTGI (converted)): 34.7 µM
GI50 (BT-549): 4.9 µM
LC50 (BT-549): > 100 µM
TGI (BT-549; read-out: pTGI (converted)): 35.5 µM
GI50 (M14): 3.31 µM
LC50 (M14): > 100 µM
TGI (M14; read-out: pTGI (converted)): 15.1 µM
GI50 (EKVX): 6.92 µM
LC50 (EKVX): > 100 µM
TGI (EKVX; read-out: pTGI (converted)): 30.9 µM
GI50 (KM12): 4.17 µM
LC50 (KM12): 81.3 µM
TGI (KM12; read-out: pTGI (converted)): 18.6 µM
GI50 (HOP-62): 11 µM
LC50 (HOP-62): > 100 µM
TGI (HOP-62; read-out: pTGI (converted)): 63.1 µM
